pEC50, pIC50: −log10 of the molar value. *1 amine or outer side, *2 acyl side, *3 side chain or, on linkers, in order; H or OH if unused. Where a SMILES comes first, the peptide text is derived from it. Side-chain parts run from the residue outwards. The star is where a group is joined. NH(1-naphthyl) = c1ccc2c(N*)cccc2c1; 3Abz = Nc1cccc(C(=O)O)c1; βNA = c1ccc2cc(N*)ccc2c1; X4 = CC(=O)c1cccc(N*)c1; X8 = Clc1ccc(N*)c(Cl)c1; Boc = CC(C)(C)OC(=O)*; X1 = Clc1cccc(Cl)c1N*; X7 = Clc1cccc(N*)c1Cl; CO = O=C([*:1])[*:2]; NHPh = c1ccc(N*)cc1; NHtBu = CC(C)(C)N*

Assay [1] has as its target T1, Cholecystokinin receptor type A (Cavia porcellus, UniProt Q63931).
T1 sequence (Q63931 whole entry): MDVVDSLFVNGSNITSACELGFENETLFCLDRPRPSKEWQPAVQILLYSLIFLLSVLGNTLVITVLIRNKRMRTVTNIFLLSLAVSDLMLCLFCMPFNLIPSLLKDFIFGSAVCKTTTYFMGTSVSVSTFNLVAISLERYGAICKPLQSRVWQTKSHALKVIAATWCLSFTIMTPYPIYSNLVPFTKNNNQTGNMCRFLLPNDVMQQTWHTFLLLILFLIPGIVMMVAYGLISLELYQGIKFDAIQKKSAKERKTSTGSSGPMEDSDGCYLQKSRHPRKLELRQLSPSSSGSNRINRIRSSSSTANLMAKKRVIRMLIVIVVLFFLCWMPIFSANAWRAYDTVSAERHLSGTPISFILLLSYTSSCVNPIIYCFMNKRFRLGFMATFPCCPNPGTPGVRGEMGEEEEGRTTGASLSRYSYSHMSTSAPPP
The assay is described as follows: Binding affinity towards cholecystokinin type A receptor in guinea pig pancreas by using [125I]BH-CCK-8 as radioligand. Format: tissue-based. In outline: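 Radioligand displacement of [125I]Bolton-Hunter CCK-8, guinea pig pancreas (CCK-A) or cortex (CCK-B) membranes. […] Each determination was run in duplicate with <5% sample variability. Means ±SE are given where there were three or more determinations.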

The species named for assay [2] is Cavia porcellus. The assay is described as follows: Percentage response in phosphoinositide hydrolysis relative to maximal response elicited by CCK-8 in guinea pig pancreatic acini. The format is functional. In outline: (§1)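 Guinea pig pancreatic acini, phosphoinositide hydrolysis. […] Efficacy is expressed as % of the maximal response elicited by CCK-8. Each determination was run in duplicate with <5% sample variability. Means ±SE are given for three or more determinations.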

The species named for assay [3] is Cavia porcellus. The assay is described as follows: The compound was tested for effective concentration for amylase release in guinea pig pancreatic Acini. The format is functional. In outline: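 Amylase release from guinea pig pancreatic acini. […] Each determination was run in duplicate with <5% sample variability. Means ±SE are given where there were three or more determinations.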

Assay [4] is described as follows: Selectivity ratio of IC50 measured in guinea pig cortex to that of IC50 for guinea pig pancreas. The note with it: Cavia porcellus.
Assay [5] addresses T1, Cholecystokinin receptor type A. The assay is described as follows: Binding affinity for Cholecystokinin type A receptor in guinea pig pancreas by using [125I]BH-CCK-8 as radioligand.
For assay [6], the species on record is Cavia porcellus. The assay is described as follows: Effective concentration for hydrolysis of phosphoinositide in guinea pig pancreatic Acini. Format: functional. In outline: as §1
Assay [7] has as its target Gastrin/cholecystokinin type B receptor (Cavia porcellus). As to the kind of experiment: Binding affinity towards cholecystokinin type B receptor in guinea pig cortex by using [125I]BH-CCK-8 as radioligand.

Turning to `CC(=O)c1cccc(NC(=O)NCCCC[C@H](NC(=O)[C@H](Cc2c[nH]c3ccccc23)NC(=O)OC(C)(C)C)C(=O)N[C@@H](CC(=O)O)C(=O)N[C@@H](Cc2ccccc2)C(N)=O)c1` (Boc-WK([CO-X4])DF-NH2), the pIC50 (commonly the negative decadic logarithm of the IC50, by convention in mol/L) in assay [1] is 7.72. The Max response in assay [2] turned out to be 95%. Also, the negative-log EC50 (pEC50) – broadly, −log10 of the EC50, conventionally taken in molar units – in assay [3] is 8.28.
On to `CC(C)(C)OC(=O)N[C@@H](Cc1c[nH]c2ccccc12)C(=O)N[C@@H](CCCCNC(=O)Nc1cccc(Cl)c1Cl)C(=O)N[C@@H](CC(=O)O)C(=O)N[C@@H](Cc1ccccc1)C(N)=O` (Boc-WK([CO-X7])DF-NH2), for which the negative-log IC50 (pIC50) in assay [1] is 8.35. Besides, the Selectivity in assay [4] stood at 670.
Regarding `COC(=O)c1cccc(NC(=O)NCCCC[C@H](NC(=O)[C@H](Cc2c[nH]c3ccccc23)NC(=O)OC(C)(C)C)C(=O)N[C@@H](CC(=O)O)C(=O)N[C@@H](Cc2ccccc2)C(N)=O)c1` (Boc-WK([CO-3Abz-OMe])DF-NH2), the pIC50 in assay [1] was 7.59. The same compound had a Max response in assay [2] of 88%. Also, the negative-log EC50 (pEC50) in assay [3] is 8.57. The Selectivity in assay [4] is 54.
In the case of `CC(C)(C)OC(=O)N[C@@H](Cc1c[nH]c2ccccc12)C(=O)N[C@@H](CCCCNC(=O)Nc1cccc2ccccc12)C(=O)N[C@@H](CC(=O)O)C(=O)N[C@@H](Cc1ccccc1)C(N)=O` (Boc-WK([CO-NH(1-naphthyl)])DF-NH2), the Max response in assay [2] was found to be 103%. The values for the pEC50 in assay [3] and in assay [6] were 8.80 and 7.85, respectively. Besides, the Selectivity in assay [4] was 690. The compound further gave a pIC50 in assay [5] of 7.80.
`CC(C)(C)NC(=O)NCCCC[C@H](NC(=O)[C@H](Cc1c[nH]c2ccccc12)NC(=O)OC(C)(C)C)C(=O)N[C@@H](CC(=O)O)C(=O)N[C@@H](Cc1ccccc1)C(N)=O` (Boc-WK([CO-NHtBu])DF-NH2) displayed a Max response in assay [2] of 73%. Moreover, the values for the pEC50 in assay [3] and in assay [6] were 7.38 and 6.48, respectively. Besides, in assay [4], the Selectivity came to 33. For the same compound, in assay [5], the pIC50 was 6.77.
As for `CC(C)(C)OC(=O)N[C@@H](Cc1c[nH]c2ccccc12)C(=O)N[C@@H](CCCCNC(=O)Nc1ccccc1)C(=O)N[C@@H](CC(=O)O)C(=O)N[C@@H](Cc1ccccc1)C(N)=O` (Boc-WK([CO-NHPh])DF-NH2), the Max response in assay [2] worked out at 96%. Further, the Selectivity in assay [4] amounted to 42. For the same compound, in assay [7], the pIC50 was 5.96. The compound further gave a pEC50 in assay [6] of 7.28.
Regarding `CC(C)(C)OC(=O)N[C@@H](Cc1c[nH]c2ccccc12)C(=O)N[C@@H](CCCCNC(=O)Nc1ccc2ccccc2c1)C(=O)N[C@@H](CC(=O)O)C(=O)N[C@@H](Cc1ccccc1)C(N)=O` (Boc-WK([CO-βNA])DF-NH2), the Max response in assay [2] was found to be 79%. The pEC50 in assay [3] was 8.15; in assay [6], 6.85. Further, in assay [4], the Selectivity came out at 200.
In assay [1], `Cc1ccccc1/N=C(/S)NCCCC[C@H](NC(=O)[C@H](Cc1c[nH]c2ccccc12)NC(=O)OC(C)(C)C)C(=O)N[C@@H](CC(=O)O)C(=O)N[C@@H](Cc1ccccc1)C(N)=O` showed a negative logarithm of the IC50 (pIC50) of 6.66.
Compound `CC(C)(C)OC(=O)N[C@@H](Cc1c[nH]c2ccccc12)C(=O)N[C@@H](CCCC/N=C(\S)Nc1ccccc1Cl)C(=O)N[C@@H](CC(=O)O)C(=O)N[C@@H](Cc1ccccc1)C(N)=O` came in with a Max response in assay [2] of 83%. The negative-log EC50 (pEC50) in assay [3] was 7.70. For the same compound, in assay [4], the Selectivity came out at 29. For the same compound, the pIC50 in assay [5] was 7.00.
As to `CC(C)(C)OC(=O)N[C@@H](Cc1c[nH]c2ccccc12)C(=O)N[C@@H](CCCCNC(=O)Nc1ccc(Cl)cc1Cl)C(=O)N[C@@H](CC(=O)O)C(=O)N[C@@H](Cc1ccccc1)C(N)=O` (Boc-WK([CO-X8])DF-NH2), the negative logarithm of the IC50 (pIC50) in assay [1] is 8.07.
In the case of `CC(C)(C)OC(=O)N[C@@H](Cc1c[nH]c2ccccc12)C(=O)N[C@@H](CCCCNC(=O)Nc1c(Cl)cccc1Cl)C(=O)N[C@@H](CC(=O)O)C(=O)N[C@@H](Cc1ccccc1)C(N)=O` (Boc-WK([CO-X1])DF-NH2), the Max response in assay [2] came out at 66%. Moreover, the pEC50 in assay [3] was 7.36; in assay [6] it was 6.51. The Selectivity in assay [4] came out at 44. Also, the negative logarithm of the IC50 (pIC50) in assay [5] is 6.80.

These data come from ChEMBL document CHEMBL1125209, “Boc-CCK-4 derivatives containing side-chain ureas as potent and selective CCK-a receptor agonists” (J Med Chem, 1991).
